Measurements from ChEMBL document CHEMBL5154713, “Illuminating a Dark Kinase: Structure-Guided Design, Synthesis, and Evaluation of a Potent Nek1 Inhibitor and Its Effects on the Embryonic Zebrafish Pronephros” (J Med Chem, 2022).

What was measured:
[1] = target: T1, Serine/threonine-protein kinase Nek1 (Homo sapiens, UniProt Q96PY6); experiment: Inhibition of human recombinant NEK1 (1 to 505 residues) using RLGRDKYKTLRQIRQ as substrate incubated for 40 mins in presence of [gamma-33P]-ATP by radiometric scintillation counting assay
T1 sequence (Q96PY6 whole entry): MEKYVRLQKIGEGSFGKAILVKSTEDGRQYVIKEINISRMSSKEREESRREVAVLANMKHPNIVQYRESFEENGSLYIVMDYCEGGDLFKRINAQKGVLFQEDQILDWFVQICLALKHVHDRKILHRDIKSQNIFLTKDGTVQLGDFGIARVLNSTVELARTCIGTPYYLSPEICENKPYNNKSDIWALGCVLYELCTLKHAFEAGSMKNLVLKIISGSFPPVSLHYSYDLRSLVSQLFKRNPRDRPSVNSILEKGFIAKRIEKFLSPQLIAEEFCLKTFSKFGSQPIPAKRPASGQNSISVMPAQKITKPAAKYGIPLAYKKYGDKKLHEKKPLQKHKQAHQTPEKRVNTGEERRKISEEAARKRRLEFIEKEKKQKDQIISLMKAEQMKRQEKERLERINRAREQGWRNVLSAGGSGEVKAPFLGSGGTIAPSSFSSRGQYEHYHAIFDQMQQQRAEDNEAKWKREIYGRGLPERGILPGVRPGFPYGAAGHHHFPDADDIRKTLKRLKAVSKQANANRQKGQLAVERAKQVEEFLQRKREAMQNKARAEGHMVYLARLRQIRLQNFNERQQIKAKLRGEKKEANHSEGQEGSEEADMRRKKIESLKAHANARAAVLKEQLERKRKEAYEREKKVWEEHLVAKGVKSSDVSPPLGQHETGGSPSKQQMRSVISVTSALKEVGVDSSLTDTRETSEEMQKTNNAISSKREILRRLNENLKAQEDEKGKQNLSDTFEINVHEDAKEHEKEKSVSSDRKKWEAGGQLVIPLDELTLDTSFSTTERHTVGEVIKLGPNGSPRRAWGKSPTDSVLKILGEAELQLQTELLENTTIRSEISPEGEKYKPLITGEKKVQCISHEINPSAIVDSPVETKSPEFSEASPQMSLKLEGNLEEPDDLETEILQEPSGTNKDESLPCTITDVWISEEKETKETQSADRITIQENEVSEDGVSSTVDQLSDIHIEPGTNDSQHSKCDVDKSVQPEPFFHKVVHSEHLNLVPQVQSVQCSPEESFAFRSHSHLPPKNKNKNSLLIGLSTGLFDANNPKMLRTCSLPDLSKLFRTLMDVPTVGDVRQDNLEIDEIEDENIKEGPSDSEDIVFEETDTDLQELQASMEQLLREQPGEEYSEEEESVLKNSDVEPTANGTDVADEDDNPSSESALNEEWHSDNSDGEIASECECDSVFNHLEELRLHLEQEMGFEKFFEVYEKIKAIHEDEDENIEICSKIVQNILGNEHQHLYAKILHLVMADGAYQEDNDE
In short: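 Eurofins IC50Profiler radiometric assay on recombinant human Nek1 (1−505), ATP at 10 μM or 90 μM (near Km). Nine concentrations at half-log steps from 10 μM to 1 nM, with vehicle controls. IC50 and 95% CI obtained by four-parameter nonlinear regression. Mean of two independent experiments.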

[2] = target: T2, Serine/threonine-protein kinase Nek1 (Homo sapiens) (UniProt Q96PY6); experiment: Inhibition of human recombinant NEK1 (1 to 505 residues) assessed as residual activity at 1 uM using RLGRDKYKTLRQIRQ as substrate incubated for 40 mins in presence of [gamma-33P]-ATP by radiometric scintillation counting assay relative to control
T2 sequence (whole entry): T1 sequence (Q96PY6 whole entry)
In short: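 Eurofins KinaseProfiler radiometric panel, compound at 1 μM, ATP at 10 μM or within 15 μM of apparent Km. For Nek1 (1−505): 8 mM MOPS pH 7.0, 0.2 mM EDTA, 250 μM peptide, 10 mM Mg acetate, [γ-33P]-ATP, 40 min at room temperature. Stopped with 0.5% phosphoric acid, filtermat spotting, scintillation counting. Mean of two independent experiments.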

[3] = target: T1, Serine/threonine-protein kinase Nek1; experiment: Inhibition of human recombinant NEK1 (1 to 505 residues) using ULight-p70 S6K peptide as substrate incubated for 30 mins by LANCE Ultra TR-FRET assay
In short: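 Recombinant human Nek1 (1−505, 0.02 nM) in 50 mM HEPES pH 7.5, 1 mM EGTA, 10 mM MgCl2, 0.2 mM DTT, 0.01% Tween20, with 50 nM ULight-p70 S6K peptide and 60 μM ATP, 30 min at 22 °C. Stopped with EDTA plus Eu anti-phospho antibody, 1 h signal development. Ten half-log concentrations from 30 μM (10 μM for some) to 1 nM. Mean of two experiments.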

Row | Compound | IC50 [1] [µM] | Activity [2] [%] | IC50 [3] [µM]
1 | CC(=O)OCCNS(=O)(=O)c1ccc(-c2ccnc3[nH]ccc23)cc1 | – | 49 | 8.8
2 | O=S(=O)(NCCN1CCCCC1)c1ccc(-c2ccnc3[nH]ccc23)cc1 | – | 37 | 6.6
3 | CN(C)CCNS(=O)(=O)c1ccc(-c2ccnc3[nH]ccc23)cc1 | 4.3 | 37 | 7.1
4 | O=S(=O)(NCCN1CCOCC1)c1ccc(-c2ccnc3[nH]ccc23)cc1 | – | 51 | 27
5 | O=C(O)[C@H](Cc1ccccc1)NS(=O)(=O)c1ccc(-c2ccnc3[nH]ccc23)cc1 | – | 94 | –
6 | CCN(CC)CCNS(=O)(=O)c1ccc(-c2ccnc3[nH]ccc23)cc1 | – | 68 | 10
7 | COCCNS(=O)(=O)c1ccc(-c2ccnc3[nH]ccc23)cc1 | – | 44 | > 30
8 | O=C(NCCO)c1ccc(-c2ccnc3[nH]ccc23)cc1 | – | 89 | 29
9 | CC(C)(C)OC(=O)NCCNS(=O)(=O)c1ccc(-c2ccnc3[nH]ccc23)cc1 | – | 49 | –
10 | CN1CCN(S(=O)(=O)c2ccc(-c3ccnc4[nH]ccc34)cc2)CC1 | – | 45 | > 10

The remaining compounds from weak to strong by IC50 [3], led by results:

Row | IC50 [1] [µM] | Activity [2] [%] | IC50 [3] [µM] | Compound
11 | – | 32 | 5.8 | CC(C)(O)CNS(=O)(=O)c1ccc(-c2ccnc3[nH]ccc23)cc1
12 | 2 | 12 | 3.2 | O=S(=O)(NCCO)c1ccc(-c2ccnc3[nH]ccc23)cc1
13 | – | 46 | 2.7 | CN(CCO)S(=O)(=O)c1ccc(-c2ccnc3[nH]ccc23)cc1
14 | – | 33 | 2 | O=S(=O)(N[C@H](CO)Cc1ccc(O)cc1)c1ccc(-c2ccnc3[nH]ccc23)cc1
15 | – | 19 | 1.9 | O=S(=O)(N[C@H](CO)Cc1ccccc1)c1ccc(-c2ccnc3[nH]ccc23)cc1
16 | – | 25 | 1.6 | O=S(=O)(N[C@@H](CO)Cc1ccc(O)cc1)c1ccc(-c2ccnc3[nH]ccc23)cc1
17 | – | 16 | 1.3 | O=S(=O)(N[C@@H](CO)Cc1ccccc1)c1ccc(-c2ccnc3[nH]ccc23)cc1
18 | – | 19 | 0.99 | O=S(=O)(N[C@H](CO)Cc1c[nH]c2ccccc12)c1ccc(-c2ccnc3[nH]ccc23)cc1
